Results reported in ChEMBL document CHEMBL1159018, “(-)-agelasidine C and (-)-agelasidine D, two new hypotaurocyamine diterpenoids from the Caribbean sea sponge Agelas clathrodes” (J Nat Prod, 1992).
Converted amounts (≈) assume the structure as drawn. The source made the active and inactive calls. No cut-off for these calls is given here.

Legend:
Klebsiella pneumoniae [1] = experiment: Antimicrobial activity against Klebsiella pneumoniae at 1.9 mg/ml by standard disk assay; type: functional, organism-based
How it was run: (§1)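 Tested at one concentration only, 1.9 mg/ml.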

[2] = Cytotoxicity against CHOK1 cells; type: cell-based, Cricetulus griseus; conditions: chinese hamster, CHO-K1 cells; read-out: ED50 (the source's name)
How it was run: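 CHO-K1 cell growth inhibition, reported as ED50 in µg/ml.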

Proteus vulgaris [3] = experiment: Antimicrobial activity against Proteus vulgaris at 1.9 mg/ml by standard disk assay; type: functional, organism-based; how it was run: as §1
Staphylococcus aureus [4] = experiment: Antimicrobial activity against Staphylococcus aureus at 1.9 mg/ml by standard disk assay; type: functional, organism-based; how it was run: as §1
Staphylococcus aureus [5] = experiment: Antimicrobial activity against Staphylococcus aureus by standard disk assay; type: functional, organism-based; how it was run: as §1
Escherichia coli = experiment: Antimicrobial activity against Escherichia coli by standard disk assay; type: functional, organism-based
Proteus vulgaris [6] = experiment: Antimicrobial activity against Proteus vulgaris by standard disk assay; type: functional, organism-based; how it was run: as §1
Klebsiella pneumoniae [7] = experiment: Antimicrobial activity against Klebsiella pneumoniae by standard disk assay; type: functional, organism-based; how it was run: as §1
Hafnia alvei = experiment: Antimicrobial activity against Hafnia alvei by standard disk assay; type: functional, organism-based

Row | SMILES | Activity (Klebsiella pneumoniae [1]) | CC50 [2] | Activity (Proteus vulgaris [3]) | Activity (Staphylococcus aureus [4]) | Activity (Staphylococcus aureus [5]) | Activity (Escherichia coli) | Activity (Proteus vulgaris [6]) | Activity (Klebsiella pneumoniae [7]) | Activity (Hafnia alvei)
1 | CC1=CCC[C@H](C)[C@@]1(C)CC/C(C)=C/CC/C(C)=C/CS(=O)(=O)CCNC(=N)N | Active | 5.7 µg/mL (≈ 13.5 µM) | Active | Active | – | – | – | – | –
2 | CC1=CCC[C@H](C)[C@@]1(C)CC/C(C)=C/CC/C(=C/CS(=O)(=O)CCNC(=N)N)CO | – | 2.21 µg/mL (≈ 5.03 µM) | – | – | Active | Active | Active | Active | Active
